Drawing on ChEMBL document CHEMBL3244241, “Synthesis of cephalotaxine esters and correlation of their structures with antitumor activity” (J Med Chem, 1977), this text covers Activity and T/C for four compounds.

The source made the active and inactive calls. No cut-off for these calls is given here.

Series [1] relates to Mus musculus. The experiment in a line: Toxicity in DBA/2 mouse allografted with mouse P388 cells at >80 mg/kg/day, ip for 9 days. The class given is organism-based. Particulars: in vivo, 216 h. In a few lines: (§1)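 DBA/2 mice bearing P388 lymphocytic leukemia received one intraperitoneal injection per day for 9 days, given in the vehicle named for each test (water/alcohol-based, saline or saline + Tween 80). Toxicity was noted during dosing alongside survival scoring (T/C, treated versus control mean survival time).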

Series [2] has as its system P388. Nature of the series: Antitumor activity against mouse P388 cells allografted in ip dosed DBA/2 mouse administered for 9 days. The class given is functional, organism-based. In a few lines:
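P388 lymphocytic leukemia in DBA/2 mice; one intraperitoneal injection per day for 9 days. […] Injection vehicles were water + alcohol, saline + Tween 80, or aqueous 0.5% citric acid. Some tests were duplicated, and 30-day cures were recorded.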

Series [3] concerns P388. Nature of the series: Antitumor activity against mouse P388 cells allografted in DBA/2 mouse assessed as host survival at 40 mg/kg/day, ip for 9 days compound administered through water+alcohol vehicle relative to control. Type of series: functional. Particulars: route intraperitoneal. In outline: (§2)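 P388 lymphocytic leukemia in DBA/2 mice. Dosing was one intraperitoneal injection per day for 9 days in the vehicle stated. […] Duplicate tests were run for some doses.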

Series [4] has as its system Mus musculus. Nature of the series: Toxicity in DBA/2 mouse allografted with mouse P388 cells assessed as change in body weight at 160 mg/kg/day, ip for 9 days compound administered through water+alcohol vehicle. Type of series: organism-based. Particulars: in vivo, 216 h. Also noted: route intraperitoneal. In a few lines: as §1
Series [5] has as its system P388. Nature of the series: Antitumor activity against mouse P388 cells allografted in DBA/2 mouse assessed as host survival at 240 mg/kg/day, ip for 9 days compound administered through water+alcohol vehicle relative to control. The class given is functional. Particulars: route intraperitoneal. In a few lines:
as §2

For series [6], the system named is P388. Nature of the series: Antitumor activity against mouse P388 cells allografted in DBA/2 mouse assessed as host survival at 80 mg/kg/day, ip for 9 days compound administered through water+alcohol vehicle relative to control. The class given is functional. The settings on record: route intraperitoneal. In a few lines: as §2
The test system of series [7] is Mus musculus. Nature of the series: Toxicity in DBA/2 mouse allografted with mouse P388 cells assessed as change in body weight at 80 mg/kg/day, ip for 9 days compound administered through water+alcohol vehicle. Also on record: route intraperitoneal. The settings on record: in vivo, 216 h. The class given is organism-based. In outline: as §1
Series [8] concerns Mus musculus. The experiment in a line: Toxicity in DBA/2 mouse allografted with mouse P388 cells assessed as change in body weight at 240 mg/kg/day, ip for 9 days compound administered through water+alcohol vehicle. Also noted: route intraperitoneal. The class given is organism-based. The settings on record: in vivo, 216 h. In outline:
as §1

For series [9], the system named is Mus musculus. Nature of the series: Toxicity in DBA/2 mouse allografted with mouse P388 cells assessed as change in body weight at 365 mg/kg/day, ip for 9 days compound administered through water+alcohol vehicle. The settings on record: in vivo, 216 h. Also noted: route intraperitoneal. The class given is organism-based. In outline:
as §1

Series [10] concerns P388. The experiment in a line: Antitumor activity against mouse P388 cells allografted in DBA/2 mouse assessed as host survival at 160 mg/kg/day, ip for 9 days compound administered through water+alcohol vehicle relative to control. The class given is functional. The settings on record: route intraperitoneal. In a few lines: as §2
The subject of series [11] is Mus musculus. Nature of the series: Toxicity in DBA/2 mouse allografted with mouse P388 cells at 400 mg/kg/day, ip for 9 days. Type of series: organism-based. The settings on record: in vivo, 216 h. Also noted: route intraperitoneal. In outline:
as §1

Series [12] deals with Mus musculus. The experiment in a line: Toxicity in DBA/2 mouse allografted with mouse P388 cells assessed as change in body weight at 40 mg/kg/day, ip for 9 days compound administered through water+alcohol vehicle. Particulars: in vivo, 216 h. Also noted: route intraperitoneal. Type of series: organism-based. In outline:
as §1

Series [13] relates to P388. Nature of the series: Antitumor activity against mouse P388 cells allografted in DBA/2 mouse assessed as host survival at 365 mg/kg/day, ip for 9 days compound administered through water+alcohol vehicle relative to control. The class given is functional. The settings on record: route intraperitoneal. In outline:
as §2

The subject of series [14] is P388. The experiment in a line: Antitumor activity against mouse P388 cells allografted in DBA/2 mouse assessed as host survival at 160 mg/kg/day, ip for 9 days compound administered through saline vehicle relative to control. The class given is functional. Particulars: route intraperitoneal. In a few lines: as §2
Series [15] deals with P388. Nature of the series: Antitumor activity against mouse P388 cells allografted in DBA/2 mouse assessed as host survival at 320 mg/kg/day, ip for 9 days compound administered through saline vehicle relative to control. Type of series: functional. The settings on record: route intraperitoneal. In a few lines:
as §2

In series [16] the test system is Mus musculus. The experiment in a line: Toxicity in DBA/2 mouse allografted with mouse P388 cells assessed as change in body weight at 160 mg/kg/day, ip for 9 days compound administered through saline vehicle. Particulars: in vivo, 216 h. The class given is organism-based. Also on record: route intraperitoneal. In a few lines: as §1
Series [17] has as its system P388. Nature of the series: Antitumor activity against mouse P388 cells allografted in DBA/2 mouse assessed as host survival at 80 mg/kg/day, ip for 9 days compound administered through saline vehicle relative to control. The class given is functional. Particulars: route intraperitoneal. In outline:
as §2

Series [18] has as its system Mus musculus. Nature of the series: Toxicity in DBA/2 mouse allografted with mouse P388 cells up to 320 mg/kg/day, ip for 9 days. The class given is organism-based. Also noted: route intraperitoneal. Particulars: in vivo, 216 h. In a few lines:
as §1

In series [19] the test system is Mus musculus. Nature of the series: Toxicity in DBA/2 mouse allografted with mouse P388 cells assessed as change in body weight at 80 mg/kg/day, ip for 9 days compound administered through saline vehicle. The class given is organism-based. Also noted: route intraperitoneal. Particulars: in vivo, 216 h. In outline: as §1
Series [20] concerns Mus musculus. The experiment in a line: Toxicity in DBA/2 mouse allografted with mouse P388 cells assessed as change in body weight at 320 mg/kg/day, ip for 9 days compound administered through saline vehicle. Type of series: organism-based. Also on record: route intraperitoneal. Particulars: in vivo, 216 h. In outline:
as §1

The test system of series [21] is Mus musculus. The experiment in a line: Toxicity in DBA/2 mouse allografted with mouse P388 cells at 480 mg/kg/day, ip for 9 days. Also on record: route intraperitoneal. The settings on record: in vivo, 216 h. The class given is organism-based. In outline: as §1

Turning to `COC1=C[C@]23CCCN2CCc2cc4c(cc2[C@@H]3[C@@H]1OC(=O)[C@@H](O)c1ccccc1)OCO4`, the Activity entry in [1] is on record as “Toxic”. Further, the result in series [2] was inactive.
On to `C=C(CC(=O)OC)C(=O)O[C@@H]1C(OC)=C[C@]23CCCN2CCc2cc4c(cc2[C@H]13)OCO4`, for which the T/C in [3] was 135%; in [5], 169%; in series [6] it was 173%; in [10], 167%; in [13], 198%. The Activity in [4] is given as -1.1 g; in series [7], -0.1 g; in series [8], -1.4 g; in series [9], -3 g; in series [11] it was “Toxic”; in series [12] it was -1.3 g.
Turning to `COC1=C[C@]23CCCN2CCc2cc4c(cc2[C@@H]3[C@@H]1OC(=O)[C@@H](OC(=O)OCC(Cl)(Cl)Cl)c1ccccc1)OCO4`, the values for the T/C in series [14], in series [15] and in series [17] were 154%, 136% and 138%, respectively. Besides, the Activity is 1.2 g in series [16], “Toxic” in series [18], -1 g in [19] and -2.3 g in [20].
On to `C=C(CC(=O)OC)C(=O)O[C@@H]1C(OC)=C[C@]23CCCN2CCc2cc4c(cc2[C@H]13)OCO4` (single isomer, unassigned), for which the Activity entry in series [21] is “Toxic”.
